Experimental data as given in ChEMBL document CHEMBL5724801, “EUbOPEN Chemogenomics Library - Multiplex” (2024).
Several values for one entry are separate records, joined by “and”; a condition that tells them apart may be missing. Identical values can stand only once.

Key:
HEK-293T = assay: Multiplex assay against HEK293T; format: toxicity, cell-based; conditions: human
Procedure, shortened: (§1)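 Hoechst33342, BioTracker Green Microtubule Cytoskeleton Dye, MitoTracker Red and Annexin V Alexa Fluor 680 were added to live cells at seeding, and imaging on a CQ1 microscope at 37°C and 5% CO2 followed compound addition. Gating by CellPathfinder machine learning separated cells into Hoechst high-intensity objects or normal cells, then normal cells into healthy, pyknosed or fragmented nuclei, then pyknosed cells into mitotic or apoptotic. Per cents of healthy-nucleus cells are reported for the tubulin, mitochondrial-mass and membrane-permeability phenotypes.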

U2OS = assay: Multiplex assay against U2OS; format: toxicity, cell-based; conditions: human; procedure, shortened: as §1
[1] = 24 h, 10 µM, compound concentration 10 uM
[2] = 48 h, 1 µM, compound concentration 1 uM
[3] = 48 h, 10 µM, compound concentration 10 uM
[4] = 12 h, 1 µM, compound concentration 1 uM
[5] = 12 h, 10 µM, compound concentration 10 uM
[6] = 24 h, 1 µM, compound concentration 1 uM

SMILES: Cc1cc(-c2ccc3c(c2)CC[C@H]3N2CC3(CCN(C(=O)Cc4cn5cc(C)sc5n4)CC3)C2)ncn1 [PF-5190457]
- Population Healthy Nuclei (%) (HEK-293T; [1]): 75% and 81%
- Population Hoechst High Intensity Objects (%) (HEK-293T; [1]): 5% and 6%
- Population Membrane Permeable-Phenotype (%) (HEK-293T; [1]): 1% and 0%
- Population Mitochondria Different-Phenotype (%) (HEK-293T; [1]): 28% and 51%
- Population Mitotic Cells (%) (HEK-293T; [1]): 74% and 63%
- Population Normal (%) (HEK-293T; [1]): 94% and 93%
- Population Pyknosed Nuclei (%) (HEK-293T; [1]): 14% and 13%
- Population Tubulin-Different-Phenotype (%) (HEK-293T; [1]): 30% and 23%
- Total Cell Count (HEK-293T; [1]): 638 and 425
- Population Apoptotic (%) (HEK-293T; [2]): 25% and 39%
- Population Fragmented Nuclei (%) (HEK-293T; [2]): 14% and 12%
- Population Healthy Nuclei (%) (HEK-293T; [2]): 79% and 80%
- Population Hoechst High Intensity Objects (%) (HEK-293T; [2]): 1% and 3%
- Population Membrane Permeable-Phenotype (%) (HEK-293T; [2]): 1%
- Population Mitochondria Different-Phenotype (%) (HEK-293T; [2]): 18% and 21%
- Population Mitotic Cells (%) (HEK-293T; [2]): 74% and 60%
- Population Normal (%) (HEK-293T; [2]): 98% and 96%
- Population Pyknosed Nuclei (%) (HEK-293T; [2]): 5% and 6%
- Population Tubulin-Different-Phenotype (%) (HEK-293T; [2]): 9% and 10%
- Total Cell Count (HEK-293T; [2]): 873 and 531
- Population Apoptotic (%) (HEK-293T; [3]): 24% and 46%
- Population Fragmented Nuclei (%) (HEK-293T; [3]): 14% and 13%
- Population Healthy Nuclei (%) (HEK-293T; [3]): 77% and 78%
- Population Hoechst High Intensity Objects (%) (HEK-293T; [3]): 2% and 4%
- Population Membrane Permeable-Phenotype (%) (HEK-293T; [3]): 0%
- Population Mitochondria Different-Phenotype (%) (HEK-293T; [3]): 27% and 32%
- Population Mitotic Cells (%) (HEK-293T; [3]): 76% and 53%
- Population Normal (%) (HEK-293T; [3]): 97% and 95%
- Population Pyknosed Nuclei (%) (HEK-293T; [3]): 8%
- Population Tubulin-Different-Phenotype (%) (HEK-293T; [3]): 20%
- Total Cell Count (HEK-293T; [3]): 927 and 520
- Population Apoptotic (%) (U2OS; [4]): 82% and 63%
- Population Fragmented Nuclei (%) (U2OS; [4]): 24% and 21%
- Population Healthy Nuclei (%) (U2OS; [4]): 65% and 66%
- Population Hoechst High Intensity Objects (%) (U2OS; [4]): 1% and 0%
- Population Membrane Permeable-Phenotype (%) (U2OS; [4]): 7% and 4%
- Population Mitochondria Different-Phenotype (%) (U2OS; [4]): 3%
- Population Mitotic Cells (%) (U2OS; [4]): 17% and 36%
- Population Normal (%) (U2OS; [4]): 98% and 100%
- Population Pyknosed Nuclei (%) (U2OS; [4]): 9% and 11%
- Population Tubulin-Different-Phenotype (%) (U2OS; [4]): 4% and 3%
- Total Cell Count (U2OS; [4]): 239 and 93
- Population Apoptotic (%) (U2OS; [5]): 61% and 71%
- Population Fragmented Nuclei (%) (U2OS; [5]): 18% and 14%
- Population Healthy Nuclei (%) (U2OS; [5]): 66% and 74%
- Population Hoechst High Intensity Objects (%) (U2OS; [5]): 2% and 1%
- Population Membrane Permeable-Phenotype (%) (U2OS; [5]): 7% and 8%
- Population Mitochondria Different-Phenotype (%) (U2OS; [5]): 5% and 10%
- Population Mitotic Cells (%) (U2OS; [5]): 38% and 28%
- Population Normal (%) (U2OS; [5]): 97% and 98%
- Population Pyknosed Nuclei (%) (U2OS; [5]): 14% and 11%
- Population Tubulin-Different-Phenotype (%) (U2OS; [5]): 5% and 6%
- Total Cell Count (U2OS; [5]): 238 and 126
- Population Apoptotic (%) (U2OS; [6]): 69% and 33%
- Population Fragmented Nuclei (%) (U2OS; [6]): 25% and 21%
- Population Healthy Nuclei (%) (U2OS; [6]): 66% and 76%
- Population Hoechst High Intensity Objects (%) (U2OS; [6]): 1% and 0%
- Population Membrane Permeable-Phenotype (%) (U2OS; [6]): 8% and 6%
- Population Mitochondria Different-Phenotype (%) (U2OS; [6]): 3% and 1%
- Population Mitotic Cells (%) (U2OS; [6]): 30% and 66%
- Population Normal (%) (U2OS; [6]): 98% and 99%
- Population Pyknosed Nuclei (%) (U2OS; [6]): 8% and 2%
- Population Tubulin-Different-Phenotype (%) (U2OS; [6]): 5% and 2%
- Total Cell Count (U2OS; [6]): 282 and 126
- Population Apoptotic (%) (U2OS; [1]): 67% and 84%
- Population Fragmented Nuclei (%) (U2OS; [1]): 18%
- Population Healthy Nuclei (%) (U2OS; [1]): 72% and 69%
- Population Hoechst High Intensity Objects (%) (U2OS; [1]): 2% and 1%
- Population Membrane Permeable-Phenotype (%) (U2OS; [1]): 3% and 11%
- Population Mitochondria Different-Phenotype (%) (U2OS; [1]): 0% and 8%
- Population Mitotic Cells (%) (U2OS; [1]): 32% and 15%
- Population Normal (%) (U2OS; [1]): 97% and 98%
- Population Pyknosed Nuclei (%) (U2OS; [1]): 9% and 12%
- Population Tubulin-Different-Phenotype (%) (U2OS; [1]): 1% and 4%
- Total Cell Count (U2OS; [1]): 295 and 154
- Population Apoptotic (%) (U2OS; [2]): 84% and 66%
- Population Fragmented Nuclei (%) (U2OS; [2]): 20% and 16%
- Population Healthy Nuclei (%) (U2OS; [2]): 71% and 78%
- Population Hoechst High Intensity Objects (%) (U2OS; [2]): 0% and 2%
- Population Membrane Permeable-Phenotype (%) (U2OS; [2]): 7% and 4%
- Population Mitochondria Different-Phenotype (%) (U2OS; [2]): 4% and 2%
- Population Mitotic Cells (%) (U2OS; [2]): 15% and 33%
- Population Normal (%) (U2OS; [2]): 99% and 97%
- Population Pyknosed Nuclei (%) (U2OS; [2]): 8% and 5%
- Population Tubulin-Different-Phenotype (%) (U2OS; [2]): 4% and 2%
- Total Cell Count (U2OS; [2]): 402 and 184
- Population Apoptotic (%) (U2OS; [3]): 74% and 76%
- Population Fragmented Nuclei (%) (U2OS; [3]): 16% and 18%
- Population Healthy Nuclei (%) (U2OS; [3]): 71%
- Population Hoechst High Intensity Objects (%) (U2OS; [3]): 3%
- Population Membrane Permeable-Phenotype (%) (U2OS; [3]): 5% and 11%
- Population Mitochondria Different-Phenotype (%) (U2OS; [3]): 2% and 6%
- Population Mitotic Cells (%) (U2OS; [3]): 25% and 23%
- Population Normal (%) (U2OS; [3]): 96%
- Population Pyknosed Nuclei (%) (U2OS; [3]): 12% and 10%
- Population Tubulin-Different-Phenotype (%) (U2OS; [3]): 3% and 4%
- Total Cell Count (U2OS; [3]): 389 and 217
